Data published in article PMC6476708 (Psychopharmacology, 2018).

Legend:
DAT [1] = target: T1, DAT (Rattus norvegicus, UniProt P23977); assay: Uptake inhibition of [3H]dopamine in rat brain synaptosomes; assay type: biochemical; conditions: for DAT/SERT ratio ([DAT IC50]^−1/[SERT IC50]^−1): synaptosome uptake assays, higher value indicates greater DAT-selectivity
SERT [2] = target: T2, SERT (Rattus norvegicus, UniProt P31652); assay: Uptake inhibition of [3H]5-HT in rat brain synaptosomes; assay type: biochemical
human DAT [3] = target: T3, human DAT (Homo sapiens, UniProt Q01959); assay: Uptake inhibition in HEK-293 cells expressing human DAT; assay type: cell-based
human SERT [4] = target: T4, human SERT (Homo sapiens, UniProt P31645); assay: Uptake inhibition in HEK-293 cells expressing human SERT; assay type: cell-based
DAT [5] = target: T1, DAT; assay: Release of [3H]MPP+ from rat brain synaptosomes; assay type: biochemical; conditions: 0.1 nM to 10 μM
Outline: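 Crude synaptosomes were prepared from rat caudate: homogenized in ice-cold 10% sucrose, spun at 1000 g for 10 min, supernatant kept. They were preloaded for 1 h with 9 nM [3H]MPP+ in Krebs-phosphate buffer; all buffers contained 1 μM reserpine. Test compound was applied at 0.1 nM–10 μM in triplicate. Release was stopped by vacuum filtration and counted by scintillation. EC50 was derived by nonlinear regression; n=3.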

SERT [6] = target: T2, SERT; assay: Release of [3H]5-HT from rat brain synaptosomes; assay type: biochemical
human DAT [7] = target: T3, human DAT; assay: Efflux; assay type: cell-based; conditions: HEK-293 human DAT, 10 μM drug, with or without 10 μM monensin
human SERT [8] = target: T4, human SERT; assay: Efflux; assay type: cell-based; conditions: HEK-293 human SERT; for [3H]5-HT efflux at SERT: 10 μM drug; for effect of monensin on drug-evoked [3H]5-HT efflux at SERT: 10 μM drug plus 10 μM monensin
Outline: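 HEK-293 cells stably expressing YFP-tagged human SERT, seeded at 40,000 cells/well on poly-D-lysine-coated coverslips. Preloaded with 0.3 μM radiolabelled substrate for 20 min at 37 °C, then superfused at 25 °C, 0.7 mL/min, with Krebs Ringer HEPES (pH 7.4). Fractions collected every 2 min. After a 40-min washout baseline, 10 μM test compound was added alone or with 10 μM monensin. Cells were lysed in 1% SDS and counted by scintillation. Analysis: two-way ANOVA with Tukey; n=3, triplicate.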

human DAT [9] = target: T3, human DAT; assay: Transporter-mediated ionic currents, whole cell patch clamp, HEK-293 human DAT; assay type: cell-based; conditions: voltage clamped to −60 mV, 300 nM to 300 μM
Outline: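 HEK-293 cells stably expressing human DAT were seeded at low density 24 h before recording. Whole-cell voltage clamp was held at −60 mV, with K-gluconate/EGTA pipette solution (pH 7.2) and NaCl/glucose HEPES bath (pH 7.4). Test compound (300 nM–300 μM) was applied by rapid superfusion. Passive holding currents were subtracted, traces low-pass filtered at 100 Hz, and currents normalised to 10 μM endogenous substrate. One-way ANOVA; n=3.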

human SERT [10] = target: T4, human SERT; assay: Transporter-mediated ionic currents, whole cell patch clamp, HEK-293 human SERT; assay type: cell-based; conditions: voltage clamped to −60 mV, 300 nM to 300 μM
[11] = system: extracellular dopamine and 5-HT in nucleus accumbens; assay: In vivo microdialysis in the nucleus accumbens of conscious rats; conditions: rat nucleus accumbens dialysate
Outline: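 Male Sprague-Dawley rats (300–400 g) were implanted under ketamine/xylazine with a jugular catheter and a nucleus accumbens guide cannula, then recovered ≥1 week. Probes were perfused with Ringer's at 0.6 μL/min, and 20-min dialysates were assayed for dopamine and 5-HT by HPLC-ECD. After three stable baselines, rats received 1 mg/kg i.v. at time zero, then 3 mg/kg at 60 min; controls received saline 1 mL/kg. Data are % of baseline; N=6–7/group; two-way ANOVA, Bonferroni.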

motor activity = assay: Motor activity and stereotypy; assay type: in vivo, rat; conditions: rats, 1 and 3 mg/kg i.v.; for motor activity (forward locomotion): compared to saline
Outline: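 Conscious, tethered male Sprague-Dawley rats were acclimated overnight in photobeam arenas and tracked for forward locomotion and stereotypy during microdialysis. Dosing was i.v. via jugular catheter: 1 mg/kg at time zero, then 3 mg/kg 60 min later; saline controls received 1 mL/kg on the same schedule. Data are % of basal preinjection values; N=6–7/group; two-way ANOVA (treatment × time) with Bonferroni tests against saline.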

DAT and SERT = conditions: HEK-293 cells, uptake inhibition; ref Simmler et al. 2013; 2014; cited from earlier work
DAT [12] = conditions: 100 μM drug; ref Dolan et al. (2018); cited from earlier work
[13] = 3 mg/kg i.v. given 60 min after 1 mg/kg

T1 sequence (P23977 whole entry): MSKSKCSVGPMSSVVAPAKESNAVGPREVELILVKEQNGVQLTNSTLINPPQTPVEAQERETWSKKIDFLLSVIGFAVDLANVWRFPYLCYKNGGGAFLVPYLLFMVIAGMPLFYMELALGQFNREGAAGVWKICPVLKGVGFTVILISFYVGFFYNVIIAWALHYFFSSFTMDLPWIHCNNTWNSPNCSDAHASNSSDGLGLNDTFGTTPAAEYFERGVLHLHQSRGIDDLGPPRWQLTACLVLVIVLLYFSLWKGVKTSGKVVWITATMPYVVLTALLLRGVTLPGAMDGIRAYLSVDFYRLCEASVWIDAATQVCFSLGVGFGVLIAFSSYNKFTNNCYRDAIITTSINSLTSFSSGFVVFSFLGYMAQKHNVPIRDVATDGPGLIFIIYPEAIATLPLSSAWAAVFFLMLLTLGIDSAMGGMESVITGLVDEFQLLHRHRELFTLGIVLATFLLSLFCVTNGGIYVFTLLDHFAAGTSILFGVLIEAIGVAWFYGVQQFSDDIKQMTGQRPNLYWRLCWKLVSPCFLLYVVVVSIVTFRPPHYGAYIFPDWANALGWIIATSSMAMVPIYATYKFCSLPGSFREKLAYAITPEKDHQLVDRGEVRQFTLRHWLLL
T4 sequence (P31645 whole entry): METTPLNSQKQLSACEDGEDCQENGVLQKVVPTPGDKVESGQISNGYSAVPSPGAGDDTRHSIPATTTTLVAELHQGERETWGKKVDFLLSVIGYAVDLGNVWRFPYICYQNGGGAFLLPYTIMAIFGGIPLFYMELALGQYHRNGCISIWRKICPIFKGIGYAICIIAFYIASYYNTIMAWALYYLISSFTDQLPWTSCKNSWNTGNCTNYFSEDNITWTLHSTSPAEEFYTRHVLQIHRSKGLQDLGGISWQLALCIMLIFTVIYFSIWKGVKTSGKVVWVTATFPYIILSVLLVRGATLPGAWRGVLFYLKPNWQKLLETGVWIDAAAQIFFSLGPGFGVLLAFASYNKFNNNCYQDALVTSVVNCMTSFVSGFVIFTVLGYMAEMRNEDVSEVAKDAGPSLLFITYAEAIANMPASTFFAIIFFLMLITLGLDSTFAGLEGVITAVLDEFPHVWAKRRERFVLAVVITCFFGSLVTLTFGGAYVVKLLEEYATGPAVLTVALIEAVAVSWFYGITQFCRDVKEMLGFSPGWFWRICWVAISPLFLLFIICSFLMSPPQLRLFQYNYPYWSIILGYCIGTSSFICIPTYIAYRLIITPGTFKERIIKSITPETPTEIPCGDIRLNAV
T2 sequence (P31652 whole entry): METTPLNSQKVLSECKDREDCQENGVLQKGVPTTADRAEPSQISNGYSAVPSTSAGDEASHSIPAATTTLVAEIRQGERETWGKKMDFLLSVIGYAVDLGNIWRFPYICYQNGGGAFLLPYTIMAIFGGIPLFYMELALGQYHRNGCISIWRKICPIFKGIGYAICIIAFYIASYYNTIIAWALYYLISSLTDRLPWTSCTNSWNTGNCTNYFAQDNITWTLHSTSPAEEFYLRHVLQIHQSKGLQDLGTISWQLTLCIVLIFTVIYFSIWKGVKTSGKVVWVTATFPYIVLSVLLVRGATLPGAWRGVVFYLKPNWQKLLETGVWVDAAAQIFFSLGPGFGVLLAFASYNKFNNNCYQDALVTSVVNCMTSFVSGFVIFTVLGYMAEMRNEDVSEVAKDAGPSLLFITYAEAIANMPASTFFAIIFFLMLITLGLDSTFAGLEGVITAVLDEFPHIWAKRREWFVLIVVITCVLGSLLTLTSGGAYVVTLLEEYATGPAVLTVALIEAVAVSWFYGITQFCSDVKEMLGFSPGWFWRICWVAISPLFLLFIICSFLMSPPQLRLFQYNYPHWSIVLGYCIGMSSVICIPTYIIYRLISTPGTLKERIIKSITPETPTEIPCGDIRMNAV
T3 sequence (Q01959 whole entry): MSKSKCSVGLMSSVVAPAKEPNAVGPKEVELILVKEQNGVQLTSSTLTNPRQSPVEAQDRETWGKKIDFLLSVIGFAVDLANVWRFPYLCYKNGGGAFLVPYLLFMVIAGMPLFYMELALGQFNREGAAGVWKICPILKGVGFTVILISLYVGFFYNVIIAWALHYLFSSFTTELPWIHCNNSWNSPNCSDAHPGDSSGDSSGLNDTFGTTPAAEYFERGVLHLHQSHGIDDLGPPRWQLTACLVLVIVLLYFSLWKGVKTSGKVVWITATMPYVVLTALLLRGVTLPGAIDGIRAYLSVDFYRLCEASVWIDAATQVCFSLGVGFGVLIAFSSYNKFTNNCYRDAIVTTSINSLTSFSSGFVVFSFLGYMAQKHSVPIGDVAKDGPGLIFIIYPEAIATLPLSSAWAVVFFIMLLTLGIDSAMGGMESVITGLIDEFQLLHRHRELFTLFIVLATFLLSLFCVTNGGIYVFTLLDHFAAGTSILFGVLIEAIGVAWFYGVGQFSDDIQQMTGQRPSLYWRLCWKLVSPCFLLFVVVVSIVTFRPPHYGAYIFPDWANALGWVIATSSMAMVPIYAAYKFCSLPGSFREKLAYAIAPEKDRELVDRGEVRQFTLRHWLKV

SMILES | IC50 (DAT [1]) | DAT/SERT ratio ([DAT IC50]^−1/[SERT IC50]^−1) (DAT [1]) | IC50 (SERT [2]) | IC50 (human DAT [3]) | IC50 (human SERT [4]) | release of [3H]MPP+ at DAT (DAT [5]) | EC50 (SERT [6]) | [3H]MPP+ efflux at DAT (human DAT [7]) | [3H]5-HT efflux at SERT (human SERT [8]) | effect of monensin on drug-evoked [3H]5-HT efflux at SERT (human SERT [8]) | transporter-mediated currents at DAT (human DAT [9]) | SERT-mediated inward currents (human SERT [10]) | extracellular 5-HT levels increase ([11]; 1 mg/kg i.v.) | extracellular dopamine levels above baseline ([11]; 1 mg/kg i.v.) | extracellular 5-HT levels increase [11, 13] | extracellular dopamine levels increase [11, 13] | motor activity (forward locomotion) (motor activity) | DAT/SERT ratio (DAT and SERT) | drug-induced current at DAT as fraction of current induced by dopamine (DAT [12]) | other results
CCC(NC)C(=O)c1ccc2c(c1)OCO2 (stereo not shown) [butylone, 1-(1,3-Benzodioxol-5-yl)-2-(methylamino)butan-1-one] | 400 ± 20 nM | 3.6 | 1430 ± 160 nM | 1440 ± 100 nM | 24400 ± 2000 nM | failed to produce efficacious release | 330 ± 40 nM | neither butylone nor pentylone evoked [^3H]MPP^+ efflux at DAT | evoked [^3H]5-HT efflux at SERT | markedly enhanced | no discernable currents | dose-related induction of SERT-mediated inward currents | 3 fold | 2 fold | ~7 fold | about 3.5 fold | increased motor activity | 2.1 | < 20% | 
CCCC(NC)C(=O)c1ccc2c(c1)OCO2 (stereo not shown) [pentylone, 1-(1,3-benzodioxol-5-yl)-2-(methylamino)pentan-1-one] | 120 ± 10 nM | 11.4 | 1360 ± 100 nM | 310 ± 70 nM | 11700 ± 500 nM | failed to produce efficacious release | 1030 ± 180 nM | neither butylone nor pentylone evoked [^3H]MPP^+ efflux at DAT | evoked [^3H]5-HT efflux at SERT | markedly enhanced | no discernable currents | dose-related induction of SERT-mediated inward currents | no effect | 2 fold | 3 fold | about 3.5 fold | increased motor activity | 6.2 | < 20% | efficacy of SERT-mediated release (SERT [6]; rat brain synaptosomes, [3H]5-HT release): 48 % of Emax; stereotypy (repetitive movements) (motor activity; post hoc tests vs saline): increased stereotypy
